Measured values taken from ChEMBL document CHEMBL2417395, “Synthesis and biological evaluation of novobiocin analogues as potential heat shock protein 90 inhibitors” (Bioorg Med Chem, 2013).
Each block holds one compound with its values, some of them ahead of it. Activity calls are given as the source filed them. The calls are words filed in the database; no cut-off is given here.

How the values were obtained:
Heat shock protein HSP90 [1] = biological target: T1, Heat shock protein HSP90 (Homo sapiens, UniProt P07900+P08238); test: Inhibition of HSP90 in human MCF7 cells assessed as depletion of total HER2 protein level at 50 uM after 18 hrs by Western blot analysis relative to control; format: cell-based
Outline: (§1)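 MCF-7 cells at 70% confluence treated 18 h; floating plus trypsinized cells pooled, lysed in NP-40 buffer (pH 7.4) with protease/phosphatase inhibitors; 20 µg protein on 7.5% SDS-PAGE, nitrocellulose, milk block; probed for HER2 (2.0 µg/mL monoclonal) or HSP72, alkaline-phosphatase secondary, NBT/BCIP development; Ponceau S loading check.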

MCF7 = test: Cytotoxicity against ER-positive human MCF7 cells expressing low level of HER2 after 3 days by MTT assay; format: functional, cell-based; conditions: MCF7, 72 h
Outline: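 MCF-7 seeded 2,000 cells/well, serial dilutions added after 24 h, 72 h exposure; MTT at 500 µg/mL final, 3 h at 37 °C, formazan dissolved in DMSO, absorbance 570 nm minus 650 nm background. Triplicates, at least two experiments; IC50 = concentration cutting viable signal by 50% of DMSO control.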

Heat shock protein HSP90 [2] = biological target: T1, Heat shock protein HSP90; test: Inhibition of HSP90 in human SKBR3 cells assessed as depletion of cell surface HER2 protein level at 100 uM after 18 hrs by immunofluorescence-based flow cytometric analysis relative to control; conditions: SK-BR-3
Outline: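 SKBR3 cells treated 18 h at 100 µM (controls: DMSO, GA 0.5 µM, NB 500 µM), trypsinized, blocked in goat serum/PBA (pH 7.6) on ice, anti-HER2 20 µg/mL 30 min then Alexa 488 secondary 2 µg/mL 20 min on ice; mean fluorescence intensity by flow cytometry, isotype antibody control.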

Heat shock protein HSP90 [3] = biological target: T1, Heat shock protein HSP90; test: Inhibition of HSP90 in human MCF7 cells assessed as depletion of cell surface HER2 protein level after 18 hrs by flow cytometry
SK-BR-3 [4] = test: Cytotoxicity against human SKBR3 cells assessed as growth inhibition at 100 uM after 18 hrs by capillary-based flow cytometric analysis; format: functional, cell-based
Outline: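 Short-term viability: SKBR3 cells exposed overnight under the same conditions as the surface-HER2 screen, then stained with a DNA-staining viability reagent; viable cell number counted by capillary flow cytometry.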

SK-BR-3 [5] = test: Cytotoxicity against ER-negative human SKBR3 cells expressing high level of HER2 after 3 days by MTT assay; format: functional, cell-based; conditions: SK-BR-3, 72 h
Outline: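 SKBR3 cells in RPMI 1640 with 10% FBS exposed to serial dilutions for 3 days; MTT dye-reduction read-out of relative viable cell number. IC50 taken as concentration giving 50% reduction versus DMSO-treated cells.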

SK-BR-3 [6] = test: Cell cycle arrest in human SKBR3 cells assessed as accumulation at G0/G1 phase at 0.5 uM after 48 hrs by flow cytometric analysis (reference value: 54 +/- 2%); format: functional
SK-BR-3 [7] = test: Cell cycle arrest in human SKBR3 cells assessed as accumulation at subG1 phase at 0.5 uM after 48 hrs by flow cytometric analysis (reference value: 7 +/- 1%); format: functional
SK-BR-3 [8] = test: Cell cycle arrest in human SKBR3 cells assessed as accumulation at S phase at 0.5 uM after 48 hrs by flow cytometric analysis (reference value: 19 +/- 6%); format: functional
Oryctolagus cuniculus [9] = organism: Oryctolagus cuniculus; test: Inhibition of HSP90 in rabbit reticulocyte lysate assessed as inhibition of heat-denatured luciferase refolding at 0.5 uM by luminescence plate reader analysis; conditions: TDE = time-dependent effect
Outline: (§2)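 Rabbit reticulocyte lysate with ATP regeneration (10 mM phosphocreatine, 1 mM ATP, 17.5 IU creatine kinase) preincubated with compound 20 min on ice; firefly luciferase (100 nM) heat-denatured 40 °C 8 min, diluted 10-fold into lysate; 28 °C, triplicate aliquots luminescence-read at 0, 15, 30, 60 min; mean RLU or % of DMSO.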

Oryctolagus cuniculus [10] = organism: Oryctolagus cuniculus; test: Inhibition of HSP90 in rabbit reticulocyte lysate assessed as inhibition of heat-denatured luciferase refolding after 30 mins by luminescence plate reader analysis; outline: as §2
SK-BR-3 [11] = test: Cell cycle arrest in human SKBR3 cells assessed as accumulation at G2/M phase at 0.5 uM after 48 hrs by flow cytometric analysis (reference value: 21 +/- 1%); format: functional
SK-BR-3 [12] = test: Cell cycle arrest in human SKBR3 cells assessed as accumulation at S phase at 1000 uM after 48 hrs by flow cytometric analysis (reference value: 19 +/- 6%); format: functional
Heat shock protein HSP90 [13] = biological target: T1, Heat shock protein HSP90; test: Inhibition of HSP90 in human SKBR3 cells assessed as aggregation of intracellular HER2 at 1000 uM after 18 hrs by DAPI staining-based immunofluorescence microscopic analysis; format: cell-based; conditions: SK-BR-3
Outline: (§3)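 SKBR3 in chamber slides adhered overnight, treated 18 h, fixed 4% paraformaldehyde, permeabilized 1% Triton X-100, goat-serum block; anti-HER2 (20 µg/mL) then Alexa Fluor 488 secondary (2 µg/mL) on ice, DAPI nuclear counterstain; imaged at 160× with identical exposures. GA 0.5 µM positive control.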

SK-BR-3 [14] = test: Cell cycle arrest in human SKBR3 cells assessed as accumulation at G0/G1 phase at 1000 uM after 48 hrs by flow cytometric analysis (reference value: 54 +/- 2%); format: functional
SK-BR-3 [15] = test: Cell cycle arrest in human SKBR3 cells assessed as accumulation at subG1 phase at 1000 uM after 48 hrs by flow cytometric analysis (reference value: 7 +/- 1%); format: functional
SK-BR-3 [16] = test: Cell cycle arrest in human SKBR3 cells assessed as accumulation at G2/M phase at 1000 uM after 48 hrs by flow cytometric analysis (reference value: 21 +/- 1%); format: functional
Mus musculus [17] = organism: Mus musculus; test: Inhibition of HSP90 in mouse 3T3-Y9-B12 cells assessed as activation of HSF1 at 1000 uM after overnight incubation by GFP reporter gene assay relative to control; format: cell-based
Outline: (§4)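 3T3-Y9-B12 mouse fibroblasts carrying a GFP gene under a minimal heat-shock element; near-confluent monolayers given serial dilutions in triplicate wells overnight, DMSO ≤0.25% vehicle, GA 0.5 µM positive control; after PBS wash, fluorescence at 485/525 nm, normalized to DMSO.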

Oryctolagus cuniculus [18] = organism: Oryctolagus cuniculus; test: Inhibition of HSP90 in rabbit reticulocyte lysate assessed as inhibition of heat-denatured luciferase refolding at 500 uM by luminescence plate reader analysis; conditions: TDE = time-dependent effect; outline: as §2
Heat shock protein HSP90 [19] = biological target: T1, Heat shock protein HSP90; test: Inhibition of HSP90 in human SKBR3 cells assessed as aggregation of intracellular HER2 at 25 uM after 18 hrs by DAPI staining-based immunofluorescence microscopic analysis; format: cell-based; conditions: SK-BR-3; outline: as §3
SK-BR-3 [20] = test: Cell cycle arrest in human SKBR3 cells assessed as accumulation at subG1 phase after 48 hrs by flow cytometric analysis; format: functional, cell-based
Heat shock protein HSP90 [21] = biological target: T1, Heat shock protein HSP90; test: Inhibition of HSP90 in human MCF7 cells assessed as depletion of total HER2 protein level at 12.5 to 25 uM after 18 hrs by Western blot analysis; format: cell-based; outline: as §1
Mus musculus [22] = organism: Mus musculus; test: Inhibition of HSP90 in mouse 3T3-Y9-B12 cells assessed as activation of HSF1 at 0.78 to 25 uM after overnight incubation by GFP reporter gene assay relative to control; format: cell-based; outline: as §4
SK-BR-3 [23] = test: Cell cycle arrest in human SKBR3 cells assessed as accumulation at G0/G1 phase at 12.5 uM after 48 hrs by flow cytometric analysis (reference value: 54 +/- 2%); format: functional
SK-BR-3 [24] = test: Cell cycle arrest in human SKBR3 cells assessed as accumulation at G0/G1 phase at 25 uM after 48 hrs by flow cytometric analysis (reference value: 54 +/- 2%); format: functional
Oryctolagus cuniculus [25] = organism: Oryctolagus cuniculus; test: Inhibition of HSP90 in rabbit reticulocyte lysate assessed as inhibition of heat-denatured luciferase refolding at 100 uM by luminescence plate reader analysis; conditions: TDE = time-dependent effect; outline: as §2
SK-BR-3 [26] = test: Cell cycle arrest in human SKBR3 cells assessed as accumulation at subG1 phase at 25 uM after 48 hrs by flow cytometric analysis (reference value: 7 +/- 1%); format: functional
SK-BR-3 [27] = test: Cell cycle arrest in human SKBR3 cells assessed as accumulation at G2/M phase at 12.5 uM after 48 hrs by flow cytometric analysis (reference value: 21 +/- 1%); format: functional
SK-BR-3 [28] = test: Cell cycle arrest in human SKBR3 cells assessed as accumulation at S phase at 12.5 uM after 48 hrs by flow cytometric analysis (reference value: 19 +/- 6%); format: functional
SK-BR-3 [29] = test: Cell cycle arrest in human SKBR3 cells assessed as accumulation at subG1 phase at 12.5 to 25 uM by flow cytometric analysis; format: functional, cell-based; conditions: TDE = time-dependent effect
SK-BR-3 [30] = test: Cell cycle arrest in human SKBR3 cells assessed as accumulation at subG1 phase at 12.5 uM after 48 hrs by flow cytometric analysis (reference value: 7 +/- 1%); format: functional
SK-BR-3 [31] = test: Cell cycle arrest in human SKBR3 cells assessed as accumulation at S phase at 25 uM after 48 hrs by flow cytometric analysis (reference value: 19 +/- 6%); format: functional
SK-BR-3 [32] = test: Cell cycle arrest in human SKBR3 cells assessed as accumulation at G2/M phase at 25 uM after 48 hrs by flow cytometric analysis (reference value: 21 +/- 1%); format: functional

inhibition (Heat shock protein HSP90 [1]): 50%
inhibition (Heat shock protein HSP90 [2]): 40%
EC50 (Heat shock protein HSP90 [3]): 38 µM
Structure (SMILES): COc1ccc(C(=O)Nc2c(OC)c3ccc(O[C@@H]4OC(C)(C)[C@H](OC)[C@@H](OC(N)=O)[C@H]4O)c(C)c3oc2=O)cc1CC=C(C)C
IC50 (MCF7): 18 µM
growth inhibition (GI) (SK-BR-3 [4]): Active
IC50 (SK-BR-3 [5]): 19 µM

inhibition (Oryctolagus cuniculus [9]): tde
inhibition (Oryctolagus cuniculus [10]): Dose-dependent effect
Structure (SMILES): COC1=C2C[C@@H](C)C[C@H](OC)[C@H](O)[C@@H](C)/C=C(\C)[C@H](OC(N)=O)[C@@H](OC)/C=C\C=C(/C)C(=O)NC(=CC1=O)C2=O [GELDANAMYCIN]
Activity (SK-BR-3 [6]): 65%
Activity (SK-BR-3 [7]): 16%
Activity (SK-BR-3 [8]): 10%
Activity (SK-BR-3 [11]): 18%

inhibition (Heat shock protein HSP90 [2]): inactive
inhibition (Heat shock protein HSP90 [13]): Active
inhibition (Oryctolagus cuniculus [10]): Dose-dependent effect
inhibition (Oryctolagus cuniculus [18]): tde
Structure (SMILES): CO[C@@H]1[C@@H](OC(N)=O)[C@@H](O)[C@H](Oc2ccc3c(O)c(NC(=O)c4ccc(O)c(CC=C(C)C)c4)c(=O)oc3c2C)OC1(C)C [NOVOBIOCIN]
Activity (SK-BR-3 [12]): 15%
IC50 (MCF7): 357 µM
Activity (SK-BR-3 [14]): 57%
Activity (SK-BR-3 [15]): 38%
Activity (SK-BR-3 [16]): 10%
IC50 (SK-BR-3 [5]): 350 µM
fold change (FC) (Mus musculus [17]): 1.5

inhibition (Heat shock protein HSP90 [19]): Active
inhibition (Heat shock protein HSP90 [1]): 50%
inhibition (Heat shock protein HSP90 [21]): Active
inhibition (Heat shock protein HSP90 [2]): 40%
inhibition (Oryctolagus cuniculus [25]): tde
EC50 (Heat shock protein HSP90 [3]): 24 µM
inhibition (Oryctolagus cuniculus [10]): Dose-dependent effect
Structure (SMILES): CO[C@@H]1[C@@H](OC(N)=O)[C@@H](O)[C@H](Oc2ccc3cc(NC(=O)c4ccc(O)c(CC=C(C)C)c4)c(=O)oc3c2C)OC1(C)C
Activity (SK-BR-3 [20]): Dose-dependent effect
IC50 (MCF7): 15 µM
fold change (FC) (Mus musculus [22]): < 2
Activity (SK-BR-3 [23]): 62%
Activity (SK-BR-3 [24]): 43%
Activity (SK-BR-3 [26]): 48%
Activity (SK-BR-3 [27]): 9%
growth inhibition (GI) (SK-BR-3 [4]): Active
Activity (SK-BR-3 [28]): 10%
Activity (SK-BR-3 [29]): tde
Activity (SK-BR-3 [30]): 22%
Activity (SK-BR-3 [31]): 17%
IC50 (SK-BR-3 [5]): 17 µM
Activity (SK-BR-3 [32]): 15%
